Source: publication PMC10077533 (ACS Omega, 2023)

Experiments:
[1] = system: calf-thymus DNA (ct-DNA); conditions: classical DNA intercalator, comparison value; cited from earlier work
[2] = system: ct-DNA; conditions: obtained from the literature; cited from earlier work
[3] = system: MDA-MB-468 breast cancer cells; assay: γ-H2AX staining, detection of DNA damage; format: cell-based, human; conditions: MDA-MB-468, 50 μM
Procedure, shortened: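 MDA-MB-468 cells treated with test compound, then immunocytochemically stained for γ-H2AX, with untreated cells as control. DNA damage imaged as red fluorescence, and red fluorescence intensity quantified.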

[4] = system: MDA-MB-468 breast cancer cells; assay: JC-1 staining, mitochondrial membrane potential by flow cytometry; format: cell-based, human; conditions: MDA-MB-468, positive control, 5μM CCCP

CC[n+]1c(-c2ccccc2)c2cc(N)ccc2c2ccc(N)cc21 [EtBr, ethidium bromide]
Kb value of EtBr (KEtBr) [1]: 7 × 10^5 M^–1 | KEtBr, EtBr binding constant [2]: 1.0 × 10^7 M^–1

N.N.[Cl][Pt][Cl] [cisplatin]
γH2AX (phosphorylated histone) staining [3]: DNA damage

N#CC(C#N)=NNc1cccc(Cl)c1 [CCCP, carbonyl cyanide m-chlorophenylhydrazone]
cells with damaged mitochondria (JC-1 monomers) [4]: 76.98% | cells with healthy mitochondria (red + green fluorescing JC-1 aggregates) [4]: 22.08%
